The entries come from a sample that favours hits as a whole.
T cruzi inh – blocks replication of Trypanosoma cruzi; T. cruzi beta-gal in NIH3T3, luminescence, 90 h; inhibition, % (concentration not given with the values); actives 1.4% (n = 300,000);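 active = mean inhibition across valid replicates above about 55%, limit read from the data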;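 also: signal also drops with host cell toxicity which is not excluded here; 0% = plate median of DMSO wells and 100% = zero luminescence signal; higher percent means less beta-gal luminescence so fewer parasites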
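System – NIH/3T3 host cells with β-galactosidase reporter T. cruzi · Doses – single 50 nL compound addition per well in DMSO · Reagent – 5000 T. cruzi trypomastigotes/well · Medium – Low-serum DMEM with 2% FBS · Timing – ≥90 h infection period, 3 h prior cell attachment · Evaluation – parasite load inhibition, % · Technique – GalScreen luminescence, 60 min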
Redox H2O2 prof – compounds producing H2O2 with reducing agent – biochemical, NIH compound library profiling, artefact control for MLSCN library redox annotation, primary screen; DTT-dependent redox cycling H2O2, phenol red/HRP absorbance; 100% = 100 µM peroxide control, 0% = buffer; activation, % at 10 µM; actives 0.03% (n = 200,000);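 active = activation of at least 50% relative to the plate's high and low controls in the primary single-dose screen; inactive = activation below 50%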;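 also: compound incubated with DTT at 0.8 mM final as the reducing agent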
MPTP block – inhibitors of mitochondrial permeability transition pore; isolated mouse mitochondria, Ca2+ swelling absorbance, 30 min; inhibition, % at 10 µM; actives 1.4% (n = 360,000);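 active = inhibition of 50% or more, scaled per plate between neutral and stimulator controls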;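 also: 0% = DMSO wells given calcium and 100% = 1 mM EGTA wells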
Lmaj promast – Leishmania major promastigote growth inhibition. inhibition, % at 10 µM. Leishmania major promastigotes, resazurin fluorescence viability. actives 9% (n = 200,000); in the data active = inhibition above about 50%;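 also: promastigotes grown with compound for 44 hours at 28 °C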
Lipid droplet – hepatic lipid droplet formation modulation. AML12 mouse hepatocytes, oleate lipid droplets, BODIPY imaging. inhibition, % at 6.5 µM. actives 0.4% (n = 240,000). AID 1656;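 active = lipid droplet intensity inhibited by at least 50%, with more than 500 cells counted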
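Test system: AML12 hepatocytes (mouse); reagent: oleate loading, 100 µM; dosing: one dose, 6.5 µM compound; incubation: overnight exposure; signal: fluorescence imaging, 20x objective, two fields per well; read-out basis: % inhibition of corrected integrated BODIPY droplet signal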
Rh123 counter – membrane potential counter-screen of mitochondrial pore inhibitors | actives 78% (n = 5,000) | inhibition, % at 10 µM | isolated mitochondria, Rhodamine 123 fluorescence | shares compounds with MPTP block; in the data active = inhibition above about 22%;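 also: 0% = DMSO vehicle and 100% = positive control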
MPTP abs DR – MPTP inhibition, dose response swelling confirmation. shares compounds with MPTP block. isolated mitochondria swelling, absorbance. IC50, µM. actives 58% (n = 780); in the data active = IC50 below about 20 µM
MPTP cs DR – counter-screen for mitochondrial permeability transition pore inhibitors, dose response; shares compounds with MPTP block; isolated mitochondria counterscreen, fluorescence read-out; IC50, µM; actives 49% (n = 780); AID 651564; in the data active = IC50 below about 80 µM
An asterisk follows results filed as active; i = inactive; x = not tested or not shown.

SMILES	T cruzi inh	Redox H2O2 prof	MPTP block	Lmaj promast	Lipid droplet	Rh123 counter	others
Cc1ccc(NS(=O)(=O)c2ccc(C(=O)NC3CCN(Cc4ccccc4)CC3)cc2)cc1	x	x	59.5*	x	x	21.8*
NS(=O)(=O)c1ccc(CNC(=O)c2cc(S(=O)(=O)N3CCOCC3)c(Cl)cc2Cl)cc1	x	x	-0.3	x	x	x
CCOC(=O)c1ccc(NC(=O)CCc2nc(-c3ccc(Cl)cc3)no2)cc1	28.6	0.7	97.3*	-2.1	x	81.0*
CCCOc1ccc(C(=O)NNC(=S)NC(=O)c2cc(-c3ccc(Cl)cc3)nc3ccccc23)cc1	32.2	-3.6	93.3*	2.1	x	20.2*
Cc1[nH]n(-c2ccc(Cl)cc2)c(=O)c1/C=N/c1nnc(-c2ccccc2)s1	9.0	-0.1	103.7*	-0.8	-17.0	43.4*
OCCC1CN(Cc2ccc(C(F)(F)F)cc2)CCN1Cc1ccccc1 (stereo not drawn)	10.2	0.6	1.6	49.5	3.4	x
CCOc1ccc(CN(C)C(=O)CNC(=O)c2ccccc2)cc1	-7.6	x	-0.8	x	17.9	x
O=C(NNC(=S)Nc1cccc(Cl)c1)c1ccccc1OC(F)F	-10.0	-0.3	86.5*	4.8	-4.0	90.0*
Cc1cc(F)cc(-c2cc(C(=O)NCc3ccc(C(F)(F)F)cc3)[nH]n2)c1	x	x	19.3	x	x	x
COc1ccc(CN2CCN(Cc3ccc4cc(F)ccc4n3)CC2CCO)c(C)c1C (stereo not drawn)	44.7	x	3.2	x	-0.9	x
N#Cc1cn(-c2cccc(C(F)(F)F)c2)c(=O)[nH]c1=O	5.1	x	0.1	x	x	x
O=C(Nc1cc(Oc2ccccc2)cc([N+](=O)[O-])c1)C12CC3CC(C1)CC(n1cnc(Cl)n1)(C3)C2	61.7*	-3.1	81.9*	80.1*	x	59.0*
CCN(CC)S(=O)(=O)c1ccc2oc(SCC3CN=C(c4ccc(OC)cc4)S3)nc2c1 (stereo not drawn)	38.3	-0.1	56.2*	8.3	x	9.6	MPTP abs DR=17.4*;MPTP cs DR=11.6*
Cn1c2c(c(=O)n(C)c1=O)C(C(F)(F)F)(C(F)(F)F)N=C(CCC1CCCCC1)N2	0.5	-0.6	93.6*	90.0*	11.3	78.8*
CCN(CC)CCOC(=O)c1cccc(OC)c1	-8.1	1.2	-1.8	-4.7	-25.9	x
CCOC(=O)Cc1csc(NS(=O)(=O)c2ccc(OC)cc2)n1	-7.5	7.2	-0.1	-7.5	-0.7	x
COc1ccc(CCN2C(=O)CSC2=Nc2ccc(C(C)C)cc2)cc1OC	18.5	x	90.3*	x	-14.2	94.2*
COc1ccc(C(=O)Nc2ccc(Cl)c(S(=O)(=O)Nc3ccccc3OC)c2)cc1	17.7	0.2	54.9*	38.6	-5.6	70.0*
Cc1ccc(NC2CCCN(C(=O)c3cc4ncccn4n3)C2)cc1C (stereo not drawn)	2.7	x	-0.6	x	3.7	x
OCCC1CN(Cc2cc(F)ccc2-n2cccn2)CCN1Cc1ccc(F)cc1 (stereo not drawn)	-2.4	x	2.7	x	4.3	x
O=C(Nc1ccc(F)cc1)C1C(c2ccccc2)C1(Cl)Cl (stereo not drawn)	-5.2	0.0	91.6*	30.3	-3.2	90.2*
O=C(O)c1ccc(NC(=O)C2(c3ccccc3)CCCC2)cc1	-7.0	x	2.1	x	17.0	x
CCCOC(=O)c1cccc(Nc2nc(-c3cccnc3)nc3ccccc23)c1	64.8*	0.0	65.7*	55.5*	0.2	73.2*
CCCCN(C)C(=O)c1[nH]c(C(F)(F)F)nc1-c1ccccc1	x	x	-0.3	x	x	x
COc1cc(CNCCc2c[nH]c3ccccc23)cc(Cl)c1OCC(N)=O	-6.1	-0.3	-1.7	12.2	-13.9	x
SMILES	T cruzi inh	Redox H2O2 prof	MPTP block	Lmaj promast	Lipid droplet	Rh123 counter	others
COc1ccc(/C=C2/SC(=S)N(c3ccc(S(=O)(=O)Nc4nccs4)cc3)C2=O)cc1	-32.2	x	89.2*	x	5.2	64.3*
N#CC1=C(N)N2C(=C(C#N)C1c1cccc(Br)c1)Nc1ccccc12 (stereo not drawn)	-3.2	0.4	85.5*	7.0	-32.2	55.1*
Cc1ccc(OCCC(=O)Nc2ccc(F)c(Cl)c2)cc1	-10.9	-0.6	66.9*	27.1	6.5	63.7*
COCCn1c(C)cc(C(=O)CSc2nc(C)cc(C)c2C#N)c1C	4.7	2.7	65.9*	3.1	7.9	4.2	MPTP abs DR=i;MPTP cs DR=58*
Cc1ccc(S(=O)(=O)NCCC2=CCCCC2)cc1C(N)=O	-2.7	x	-2.2	x	-1.5	x
CCOc1ccc(/C(CCC(=O)O)=N/NC(=S)NC(C)C)cc1	1.5	-0.2	-0.9	-6.0	-13.0	x
CN(CC(=O)Nc1ccc(SC(F)F)cc1)C1CCCCC1	3.3	0.0	0.7	6.0	3.9	x
Cc1cc(N/N=C/c2ccccc2F)nc(NCc2ccccc2)n1	20.6	x	-0.8	x	-14.7	x
CCc1ccc(NC(=O)Nc2ccc3c(c2)N(C)C(=O)CS3)cc1	11.2	-1.3	56.1*	9.2	x	70.3*
COc1ccc(-c2cc(=Nc3c(C)n(C)n(-c4ccccc4)c3=O)c3ccccc3o2)cc1	-5.0	-4.3	-1.4	38.4	0.4	x
O=C(/C=C/[C@H]1O[C@@H](n2ccc(=O)[nH]c2=O)[C@H](O)[C@@H]1O)NCCN1CCCC1	x	x	-2.0	x	x	x
CC(C)Cn1c(/C=N/Nc2nc3ccccc3[nH]2)nc2ccccc21	46.0	0.4	99.7*	100.3*	-0.9	74.0*
CCOC(=O)CCCNC(=O)CSc1nnc(-c2ccccc2)c(-c2ccccc2)n1	8.4	x	-1.4	x	-4.3	x
C=CCn1cc(/C=N/Nc2nc3ccccc3[nH]2)c2ccccc21	14.8	0.5	63.4*	100.5*	-5.5	-21.9
Cc1ccc(Cl)cc1N1CCN(C(=O)CSc2nnc3n2C(C)(C)Cc2ccccc2-3)CC1	23.7	0.8	94.0*	17.4	-53.1	90.0*
COc1ccc(CC(=O)Nc2nc3ccccc3s2)cc1S(=O)(=O)N1CCOCC1	-15.1	0.0	1.6	3.3	x	x
Cc1ccc(-c2noc(CCC(=O)Nc3ccc4c(c3)OCO4)n2)cc1	11.6	0.1	52.3*	-8.6	x	26.4*
O=C(Nc1ccc(Cl)c(Cl)c1)C1CC(=O)N(c2ccc(Br)cc2)C1 (stereo not drawn)	15.1	0.5	63.0*	0.0	-6.4	87.2*
Cc1cc(C)c2oc(C(=O)Nc3ccc(S(=O)(=O)N4CCC(C)CC4)cc3)cc(=O)c2c1	9.8	0.2	59.6*	87.1*	-15.1	-8.5	MPTP abs DR=>100;MPTP cs DR=>80
COCCCNCC(O)COc1ccccc1F (stereo not drawn)	-15.9	-0.2	0.4	-5.5	16.1	x
O=C1c2cccnc2C(=O)N1Cc1ccc(S(=O)(=O)N2CCN(c3ccccc3)CC2)cc1	-9.1	x	-0.3	x	19.6	x
CC(C)(C#CCN1CCCCC1)OCCOC(c1ccccc1)c1ccccc1	5.8	0.2	77.0*	21.8	0.2	11.8	MPTP abs DR=19.9*;MPTP cs DR=20.4*
COc1ccc(S(=O)(=O)Nc2ccc(Cc3ccncc3)cc2)cc1OC	-8.2	x	65.5*	x	-0.1	77.7*

From PubChem BioAssay
